Active and inactive are the calls of the source. No cut-off for these calls is given here.
Assays:
Stromelysin-2 = Stromelysin-2 (Homo sapiens, UniProt P09238); test: Inhibition of MMP10 (unknown origin) using fluorescently-labeled substrate measured every min for 1 min
Stromelysin-1 = Stromelysin-1 (Homo sapiens, UniProt P08254); test: Inhibition of MMP3 (unknown origin) using fluorescently-labeled substrate measured every min for 1 min
[1] = molecular target: Matrix metalloproteinase-14 (Homo sapiens) (UniProt P50281); test: Inhibition of recombinant human MMP14 at 10 uM after 60 mins by fluorescence assay
[2] = molecular target: T1, Matrilysin (Homo sapiens) (UniProt P09237); test: Inhibition of recombinant human MMP7 at 10 uM after 45 mins by fluorescence assay
T1 sequence (whole entry): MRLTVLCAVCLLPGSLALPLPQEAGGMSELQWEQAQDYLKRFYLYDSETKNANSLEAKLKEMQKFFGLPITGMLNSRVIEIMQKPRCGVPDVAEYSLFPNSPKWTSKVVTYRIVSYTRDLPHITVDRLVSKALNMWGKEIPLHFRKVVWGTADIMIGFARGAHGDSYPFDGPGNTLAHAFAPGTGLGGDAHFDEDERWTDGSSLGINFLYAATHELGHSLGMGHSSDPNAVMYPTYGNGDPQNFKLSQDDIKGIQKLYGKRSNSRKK

[3] = Cytotoxicity against human THLE2 cells assessed as decrease in cell viability after 72 hrs by luminescence assay; format: cell-based; conditions: THLE-2 cells, read-out: LC50
Outline: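 Healthy human hepatic THLE-2 line; compounds incubated with cells for 72 hours, then viability measured. Cytotoxicity reported as LC50.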

[4] = Therapeutic index, ratio of LC50 for human THLE2 cells to EC50 for antifibrinolytic activity in human whole blood; format: toxicity
Outline: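 THLE-2 healthy hepatic cells were exposed to compound for 72 hours and cell viability was read to give LC50. Antifibrinolytic EC50 came from thromboelastography in triplicate or duplicate. The index is LC50 relative to EC50, expressed in log units.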

[5] = Solubility of the compound in saline solution at 10 mM; format: physicochemical; conditions: buffer, 10000 µM
Mus musculus [6] = test: Antifibrinolytic activity in tPA-induced C57Bl6 mouse hyperfibrinolytic tail bleeding model assessed as bleeding time at 1 mg/kg, iv administered for 5 mins post tPA challenge for 5 mins measured up to 30 mins by spectrophotometric method (reference value: 29.28 +/- 0.4 min); format: functional
Mus musculus [7] = species on record: Mus musculus; test: Potency index, ratio of bleeding time for tranexamic acid to bleeding time for test compound in tPA-induced C57Bl6 mouse hyperfibrinolytic tail bleeding model; format: functional
[8] = molecular target: Prothrombin (Homo sapiens) (UniProt P00734); test: Effect on human plasma thrombin activity at 0.01 to 10 uM using S2238 as substrate incubated for 15 mins followed by substrate addition measured after 30 mins
Homo sapiens = species on record: Homo sapiens; test: Effect on plasminogen/tPA (unknown origin) activity assessed as plasmin generation at 0.01 to 10 uM using S2251 as substrate incubated for 15 mins followed by substrate addition measured after 30 mins
[9] = molecular target: Tissue-type plasminogen activator (Homo sapiens) (UniProt P00750); test: Effect on tPA (unknown origin) activity at 0.01 to 10 uM incubated for 15 mins
Chain of Tissue-type plasminogen activator (Homo sapiens) (P00750 36-562 limits assumed): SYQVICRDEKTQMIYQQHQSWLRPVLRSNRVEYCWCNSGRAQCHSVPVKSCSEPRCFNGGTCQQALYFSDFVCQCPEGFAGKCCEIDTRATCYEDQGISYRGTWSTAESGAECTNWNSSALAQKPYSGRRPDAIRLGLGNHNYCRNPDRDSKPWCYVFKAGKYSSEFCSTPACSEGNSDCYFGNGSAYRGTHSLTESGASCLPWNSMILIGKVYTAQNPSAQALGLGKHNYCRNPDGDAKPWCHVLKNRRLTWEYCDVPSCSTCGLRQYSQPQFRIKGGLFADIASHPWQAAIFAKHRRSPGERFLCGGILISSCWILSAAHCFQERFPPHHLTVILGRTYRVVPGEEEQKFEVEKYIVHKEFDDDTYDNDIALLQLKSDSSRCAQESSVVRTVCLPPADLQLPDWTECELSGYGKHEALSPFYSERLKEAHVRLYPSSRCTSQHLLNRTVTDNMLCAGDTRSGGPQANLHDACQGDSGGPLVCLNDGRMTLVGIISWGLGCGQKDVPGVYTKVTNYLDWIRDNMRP

Chain of Stromelysin-1 (P08254 whole entry): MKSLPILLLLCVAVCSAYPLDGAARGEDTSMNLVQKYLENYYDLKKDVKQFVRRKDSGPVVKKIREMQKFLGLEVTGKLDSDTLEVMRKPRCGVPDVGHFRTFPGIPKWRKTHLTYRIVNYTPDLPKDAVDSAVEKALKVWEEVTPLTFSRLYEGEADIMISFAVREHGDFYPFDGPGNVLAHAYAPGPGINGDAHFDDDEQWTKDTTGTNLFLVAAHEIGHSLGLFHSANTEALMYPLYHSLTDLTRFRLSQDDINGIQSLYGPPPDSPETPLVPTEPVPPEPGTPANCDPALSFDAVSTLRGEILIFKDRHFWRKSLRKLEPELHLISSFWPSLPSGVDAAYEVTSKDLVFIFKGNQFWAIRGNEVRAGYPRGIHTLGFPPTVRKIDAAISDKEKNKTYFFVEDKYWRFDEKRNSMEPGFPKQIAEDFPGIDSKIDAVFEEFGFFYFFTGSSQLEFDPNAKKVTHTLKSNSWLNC
Chain of Stromelysin-2 (P09238 whole entry): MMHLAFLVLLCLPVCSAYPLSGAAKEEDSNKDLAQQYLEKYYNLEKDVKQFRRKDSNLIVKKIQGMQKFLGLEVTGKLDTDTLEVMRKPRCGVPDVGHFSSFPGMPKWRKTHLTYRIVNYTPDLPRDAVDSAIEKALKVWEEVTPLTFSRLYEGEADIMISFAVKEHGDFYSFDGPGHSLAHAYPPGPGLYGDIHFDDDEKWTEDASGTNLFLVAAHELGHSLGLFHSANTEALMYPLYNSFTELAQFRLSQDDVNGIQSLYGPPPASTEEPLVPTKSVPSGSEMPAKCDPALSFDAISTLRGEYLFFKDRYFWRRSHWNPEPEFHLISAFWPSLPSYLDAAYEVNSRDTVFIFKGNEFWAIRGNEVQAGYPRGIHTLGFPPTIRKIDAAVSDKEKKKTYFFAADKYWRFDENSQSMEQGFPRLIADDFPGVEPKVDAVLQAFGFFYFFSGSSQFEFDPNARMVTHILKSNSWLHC

Row | SMILES | IC50 (Stromelysin-2) | IC50 (Stromelysin-1) | further results
1 | O=S(=O)(c1ccc(Oc2ccc(OC(F)(F)F)cc2)cc1)C1(CO)CCC2(CCNCC2)C1 (stereo not drawn) | > 10 µM | > 10 µM | 
2 | NC(=O)C1(S(=O)(=O)c2ccc(Oc3ccc(OC(F)(F)F)cc3)cc2)CCC2(CCNCC2)C1 (stereo not drawn) | > 10 µM | > 10 µM | 
3 | C#CCCCN1CCC2(CC1)CCC(C(=O)Nc1ccccc1N)(S(=O)(=O)c1ccc(C(=O)c3ccccc3)cc1)C2 (stereo not drawn) | > 10 µM | > 10 µM | inhibition [1]: inactive; inhibition [2]: inactive; CC50 at 72 h [3]: 43.5 µM
4 | CS(=O)(=O)NC(=O)C1(S(=O)(=O)c2ccc(Oc3ccc(OC(F)(F)F)cc3)cc2)CCC2(CCNCC2)C1 (stereo not drawn) | > 10 µM | > 10 µM | 
5 | CNC(=O)NC(=O)C1(S(=O)(=O)c2ccc(Oc3ccc(OC)cc3)c(Cl)c2)CCC2(CCNCC2)C1 (stereo not drawn) | > 10 µM | > 10 µM | 
6 | CNC(=O)NC(=O)C1(S(=O)(=O)c2ccc(OC)c(Cl)c2)CCC2(CCNCC2)C1 (stereo not drawn) | > 10 µM | > 10 µM | 
7 | O=C(O)C1(S(=O)(=O)c2ccc(Oc3ccc(OC(F)(F)F)cc3)cc2)CCC2(CCNCC2)C1 (stereo not drawn) | > 10 µM | > 10 µM | 
8 | O=C(Nc1nccs1)C1(S(=O)(=O)c2ccc(Oc3ccc(OC(F)(F)F)cc3)cc2)CCC2(CCNCC2)C1 (stereo not drawn) | > 10 µM | > 10 µM | 
9 | CON(C)C(=O)C1(S(=O)(=O)c2ccc(Oc3ccc(OC(F)(F)F)cc3)cc2)CCC2(CCNCC2)C1 (stereo not drawn) | > 10 µM | > 10 µM | 
10 | CN(C)S(=O)(=O)NC(=O)C1(S(=O)(=O)c2ccc(Oc3ccc(OC(F)(F)F)cc3)cc2)CCC2(CCNCC2)C1 (stereo not drawn) | > 10 µM | > 10 µM | 
11 | O=C(Oc1ccccc1)C1(S(=O)(=O)c2ccc(Oc3ccc(OC(F)(F)F)cc3)cc2)CCC2(CCNCC2)C1 (stereo not drawn) | > 10 µM | > 10 µM | CC50 at 72 h [3]: 3.9 µM; log(ratio) [4]: 0.637
12 | CCCN1CCC2(CC1)CCC(C(=O)NC(=O)NC)(S(=O)(=O)c1ccc(Oc3ccc(OC(F)(F)F)cc3)cc1)C2 (stereo not drawn) | > 10 µM | > 10 µM | 
13 | Nc1ccccc1NC(=O)C1(S(=O)(=O)c2ccccc2NC2CCCCC2)CCC2(CCNCC2)C1 (stereo not drawn) | > 10 µM | > 10 µM | solubility [5]: Soluble
14 | O=C(Nc1ccccc1O)C1(S(=O)(=O)c2ccc(Oc3ccc(OC(F)(F)F)cc3)cc2)CCC2(CCNCC2)C1 (stereo not drawn) | > 10 µM | > 10 µM | 
15 | O=C1CN(C(=O)C2(S(=O)(=O)c3ccc(Oc4ccc(OC(F)(F)F)cc4)cc3)CCC3(CCNCC3)C2)CCN1 (stereo not drawn) | > 10 µM | > 10 µM | 
16 | COC(=O)C1(S(=O)(=O)c2ccc(Oc3ccc(OC(F)(F)F)cc3)cc2)CCC2(CCNCC2)C1 (stereo not drawn) | > 10 µM | > 10 µM | 

Row | SMILES | IC50 (Stromelysin-2) | IC50 (Stromelysin-1) | further results
17 | O=C(Nc1ccccn1)C1(S(=O)(=O)c2ccc(Oc3ccc(OC(F)(F)F)cc3)cc2)CCC2(CCNCC2)C1 (stereo not drawn) | > 10 µM | > 10 µM | 
18 | Cc1ccc(-c2ccc(N)c(NC(=O)C3(S(=O)(=O)c4ccc(Oc5ccc(OC(F)(F)F)cc5)cc4)CCC4(CCNCC4)C3)c2)o1 (stereo not drawn) | > 10 µM | > 10 µM | 
19 | COc1ccc(S(=O)(=O)C2(C(=O)Nc3ccccc3N)CCC3(CCNCC3)C2)cc1Cl (stereo not drawn) | > 10 µM | > 10 µM | 
20 | Nc1ccc(F)cc1NC(=O)C1(S(=O)(=O)c2ccc(Oc3ccc(OC(F)(F)F)cc3)cc2)CCC2(CCNCC2)C1 (stereo not drawn) | > 10 µM | > 10 µM | 
21 | Nc1ccccc1NC(=O)C1(S(=O)(=O)c2ccc(Oc3ccc(OC(F)(F)F)cc3)c(Cl)c2)CCC2(CCNCC2)C1 (stereo not drawn) | > 10 µM | > 10 µM | 
22 | COc1ccc(S(=O)(=O)C2(C(=O)Nc3cc(-c4ccccc4)ccc3N)CCC3(CCNCC3)C2)cc1Cl (stereo not drawn) | > 10 µM | > 10 µM | 
23 | O=S(=O)(c1ccc(Oc2ccc(OC(F)(F)F)cc2)cc1)C1CCC2(CCNCC2)C1 (stereo not drawn) | > 10 µM | > 10 µM | 
24 | COc1ccc(N)c(NC(=O)C2(S(=O)(=O)c3ccc(Oc4ccc(OC(F)(F)F)cc4)cc3)CCC3(CCNCC3)C2)c1 (stereo not drawn) | > 10 µM | > 10 µM | 
25 | Nc1ccc(-c2cccs2)cc1NC(=O)C1(S(=O)(=O)c2ccc(Oc3ccc(OC(F)(F)F)cc3)cc2)CCC2(CCNCC2)C1 (stereo not drawn) | > 10 µM | > 10 µM | CC50 at 72 h [3]: 2.8 µM; log(ratio) [4]: 0.493
26 | Nc1ccc(-c2ccccc2)cc1NC(=O)C1(S(=O)(=O)c2ccc(Oc3ccc(OC(F)(F)F)cc3)cc2)CCC2(CCNCC2)C1 (stereo not drawn) | > 10 µM | > 10 µM | CC50 at 72 h [3]: 3.53 µM; log(ratio) [4]: >= 0.946
27 | COc1ccc(Oc2ccc(S(=O)(=O)C3(C(=O)Nc4ccccc4N)CCC4(CCNCC4)C3)cc2Cl)cc1 (stereo not drawn) | > 10 µM | > 10 µM | 
28 | Nc1ccccc1NC(=O)C1(S(=O)(=O)c2ccc(Oc3ccc(OC(F)(F)F)cc3)cc2)CCC2(CCNCC2)C1 (stereo not drawn) | > 10 µM | > 10 µM | CC50 at 72 h [3]: 7.22 µM; log(ratio) [4]: 0.904
29 | Nc1ccccc1NC(=O)C1(S(=O)(=O)c2ccc(NC3CCCCC3)cc2)CCC2(CCNCC2)C1 (stereo not drawn) | > 10 µM | > 10 µM | solubility [5]: Soluble; Time (Mus musculus [6]): 6.58 min; CC50 at 72 h [3]: 43.8 µM; log(ratio) [4]: >= 2.039
30 | CNC(=O)NC(=O)C1(S(=O)(=O)c2ccc(Oc3ccc(OC(F)(F)F)cc3)cc2)CCC2(CCNCC2)C1 (stereo not drawn) | > 10 µM | > 10 µM | solubility [5]: Soluble; Time (Mus musculus [6]): 20.24 min; CC50 at 72 h [3]: 16.2 µM; log(ratio) [4]: >= 1.607
31 | O=C(OCc1ccccc1)C1(S(=O)(=O)c2ccc(Oc3ccc(OC(F)(F)F)cc3)cc2)CCC2(CCNCC2)C1 (stereo not drawn) | > 10 µM | > 10 µM | 
32 | CCCN1CCC2(CC1)CCC(C(=O)Nc1ccccc1N)(S(=O)(=O)c1ccc(Oc3ccc(OC(F)(F)F)cc3)cc1)C2 (stereo not drawn) | > 10 µM | > 10 µM | inhibition [1]: inactive; fold change (FC) (Mus musculus [7]): 3; inhibition [2]: inactive; Activity [8]: inactive; Time (Mus musculus [6]): 3.61 min; CC50 at 72 h [3]: 3.94 µM; Activity (Homo sapiens): inactive; Activity [9]: inactive; log(ratio) [4]: >= 0.993

Source: ChEMBL document CHEMBL4145591, “Phenotypic Screening To Discover Novel Chemical Series as Efficient Antihemorrhagic Agents” (ACS Med Chem Lett, 2018)
